Reference: paper PMC8248323 (Clinical Pharmacology in Drug Development, 2021)
Where two headings read alike, the source gives them in different places.

Columns and labels:
CYP3A [1] = assay type: in vitro ADME; settings: in vitro
[2] = Phase 1 DDI study 004 part B: midazolam; settings: clinically relevant concentrations, daily dosing up to 10 mg
BCRP = BCRP (Homo sapiens, UniProt Q9UNQ0); assay: In vitro transporter substrate assessment; assay type: in vitro ADME
CYP2D6 = CYP2D6 (Homo sapiens, UniProt P10635); assay: In vitro CYP inhibition; assay type: in vitro ADME
CYP3A [3] = assay: in vitro; assay type: in vitro ADME
[4] = Phase 1 DDI study 004 part A: lemborexant plasma PK with/without itraconazole; assay type: in vivo, human
CYP2B6 = CYP2B6 (Homo sapiens, UniProt P20813); assay type: in vitro ADME; settings: in vitro
OATP1B3 [5] = target: T1, OATP1B3 (Homo sapiens, UniProt Q9NPD5); assay: In vitro transporter inhibition; assay type: in vitro ADME
[6] = Safety assessments in phase 1 DDI studies 004 and 012; assay type: in vivo, human
Method in brief: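 Two open-label single-site phase 1 studies in healthy adults, morning dosing. Test compound 10 mg was given alone and with a strong CYP3A inhibitor (200 mg) or inducer (600 mg) daily for 20 days, or with a moderate CYP3A inhibitor (400 mg, then 200 mg daily). It was also given daily for 13 days around CYP3A/CYP2B6 probe substrates. All treatment-emergent and serious AEs were recorded, with serum chemistry, hematology and urinalysis.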

CYP2C8 = CYP2C8 (Homo sapiens, UniProt P10632); assay: In vitro CYP inhibition; assay type: in vitro ADME
[7] = assay type: in vivo, human; settings: for estimated lemborexant exposure: population PK model
OAT1 = OAT1 (Homo sapiens, UniProt Q4U2R8); assay: In vitro transporter inhibition; assay type: in vitro ADME
[8] = target: breast cancer resistance protein (Homo sapiens, UniProt Q9UNQ0); assay: In vitro transporter inhibition; assay type: in vitro ADME
CYP3A [9] = assay type: in vitro ADME; settings: in vitro metabolism studies; unpublished data
OATP1B1 = OATP1B1 (Homo sapiens, UniProt Q9Y6L6); assay: In vitro transporter substrate assessment; assay type: in vitro ADME
[10] = Phase 1 DDI study 004 part A: lemborexant plasma PK with/without rifampin; assay type: in vivo, human
CYP1A2 = CYP1A2 (Homo sapiens, UniProt P05177); assay: In vitro CYP inhibition; assay type: in vitro ADME
[11] = both phase 3 studies; cited from earlier work
CYP2C19 = CYP2C19 (Homo sapiens, UniProt P33261); assay: In vitro CYP inhibition; assay type: in vitro ADME
OAT3 = OAT3 (Homo sapiens, UniProt Q8TCC7); assay: In vitro transporter inhibition; assay type: in vitro ADME
MATE2‐K = MATE2‐K (Homo sapiens, UniProt Q86VL8); assay: In vitro transporter inhibition; assay type: in vitro ADME
OCT1 = OCT1 (Homo sapiens, UniProt O15245); assay: In vitro transporter inhibition; assay type: in vitro ADME
P‐gp [12] = target: T2, P‐gp (Homo sapiens, UniProt P08183); assay: In vitro transporter substrate assessment; assay type: in vitro ADME
OATP1B3 [13] = target: T1, OATP1B3; assay: In vitro transporter substrate assessment; assay type: in vitro ADME
CYP2E1 = CYP2E1 (Homo sapiens, UniProt P05181); assay: In vitro CYP inhibition; assay type: in vitro ADME
CYP2C9 = CYP2C9 (Homo sapiens, UniProt P11712); assay: In vitro CYP inhibition; assay type: in vitro ADME
P‐gp [14] = target: T2, P‐gp; assay: In vitro transporter inhibition; assay type: in vitro ADME
bile salt export pump = bile salt export pump (Homo sapiens, UniProt O95342); assay: In vitro transporter inhibition; assay type: in vitro ADME
OCT2 = OCT2 (Homo sapiens, UniProt O15244); assay: In vitro transporter inhibition; assay type: in vitro ADME
MATE1 = MATE1 (Homo sapiens, UniProt Q96FL8); assay: In vitro transporter inhibition; assay type: in vitro ADME
[15] = coadministration with itraconazole
[16] = lemborexant + itraconazole / lemborexant alone
[17] = rifampin cohort, N = 15, lemborexant alone days 1‐14, with rifampin days 22‐35
[18] = lemborexant + rifampin / lemborexant alone

T1 sequence (Q9NPD5 whole entry): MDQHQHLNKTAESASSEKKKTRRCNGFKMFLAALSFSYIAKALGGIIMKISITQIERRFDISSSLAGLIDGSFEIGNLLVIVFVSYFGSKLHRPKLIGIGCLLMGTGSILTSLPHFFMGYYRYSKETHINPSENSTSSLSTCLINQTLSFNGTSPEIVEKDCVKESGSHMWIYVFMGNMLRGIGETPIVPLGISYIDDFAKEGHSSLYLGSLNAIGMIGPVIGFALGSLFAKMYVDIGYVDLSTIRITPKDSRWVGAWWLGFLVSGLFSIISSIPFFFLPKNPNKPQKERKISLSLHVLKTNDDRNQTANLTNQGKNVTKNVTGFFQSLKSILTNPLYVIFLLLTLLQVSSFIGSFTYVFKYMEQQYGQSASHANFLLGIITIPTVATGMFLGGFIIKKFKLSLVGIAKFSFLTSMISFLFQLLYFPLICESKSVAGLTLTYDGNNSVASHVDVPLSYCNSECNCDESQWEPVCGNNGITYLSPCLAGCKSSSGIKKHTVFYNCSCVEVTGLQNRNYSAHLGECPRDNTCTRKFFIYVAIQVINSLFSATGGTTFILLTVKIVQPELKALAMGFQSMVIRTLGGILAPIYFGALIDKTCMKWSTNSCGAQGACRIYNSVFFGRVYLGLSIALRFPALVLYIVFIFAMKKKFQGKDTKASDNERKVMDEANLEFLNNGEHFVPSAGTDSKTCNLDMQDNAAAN
T2 sequence (P08183 whole entry): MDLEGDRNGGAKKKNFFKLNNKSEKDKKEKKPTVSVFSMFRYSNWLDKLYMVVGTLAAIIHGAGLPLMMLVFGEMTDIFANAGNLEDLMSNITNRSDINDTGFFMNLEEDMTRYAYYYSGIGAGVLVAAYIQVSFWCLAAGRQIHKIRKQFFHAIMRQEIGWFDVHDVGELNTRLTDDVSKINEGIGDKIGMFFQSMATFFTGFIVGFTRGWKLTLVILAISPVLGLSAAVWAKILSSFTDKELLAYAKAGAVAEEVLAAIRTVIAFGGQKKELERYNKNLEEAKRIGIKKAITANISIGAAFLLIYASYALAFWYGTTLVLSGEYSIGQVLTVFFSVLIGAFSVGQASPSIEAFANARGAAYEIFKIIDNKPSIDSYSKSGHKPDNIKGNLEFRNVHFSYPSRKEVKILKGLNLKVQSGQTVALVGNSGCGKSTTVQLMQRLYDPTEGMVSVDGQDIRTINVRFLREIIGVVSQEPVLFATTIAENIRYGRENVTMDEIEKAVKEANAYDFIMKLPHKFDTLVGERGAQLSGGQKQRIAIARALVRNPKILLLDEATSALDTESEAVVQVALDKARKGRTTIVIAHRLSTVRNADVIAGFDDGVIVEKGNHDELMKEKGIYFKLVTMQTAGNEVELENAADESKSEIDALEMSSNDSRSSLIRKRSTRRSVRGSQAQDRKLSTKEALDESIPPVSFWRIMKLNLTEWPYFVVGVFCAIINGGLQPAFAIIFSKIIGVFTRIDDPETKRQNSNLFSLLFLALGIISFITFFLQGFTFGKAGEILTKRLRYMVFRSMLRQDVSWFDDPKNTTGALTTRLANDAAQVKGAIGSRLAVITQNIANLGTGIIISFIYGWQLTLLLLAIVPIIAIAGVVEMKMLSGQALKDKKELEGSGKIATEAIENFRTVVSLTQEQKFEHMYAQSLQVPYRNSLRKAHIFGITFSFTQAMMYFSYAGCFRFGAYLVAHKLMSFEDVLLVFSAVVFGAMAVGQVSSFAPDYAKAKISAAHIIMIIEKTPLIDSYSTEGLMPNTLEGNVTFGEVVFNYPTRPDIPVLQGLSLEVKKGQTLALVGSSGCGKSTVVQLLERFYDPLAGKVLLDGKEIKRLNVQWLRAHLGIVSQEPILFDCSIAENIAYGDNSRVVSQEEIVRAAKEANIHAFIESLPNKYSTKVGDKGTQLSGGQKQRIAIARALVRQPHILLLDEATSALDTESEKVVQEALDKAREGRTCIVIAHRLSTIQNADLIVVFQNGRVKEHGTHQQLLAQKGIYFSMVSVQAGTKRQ
Sequence of CYP2E1 (P05181 whole entry): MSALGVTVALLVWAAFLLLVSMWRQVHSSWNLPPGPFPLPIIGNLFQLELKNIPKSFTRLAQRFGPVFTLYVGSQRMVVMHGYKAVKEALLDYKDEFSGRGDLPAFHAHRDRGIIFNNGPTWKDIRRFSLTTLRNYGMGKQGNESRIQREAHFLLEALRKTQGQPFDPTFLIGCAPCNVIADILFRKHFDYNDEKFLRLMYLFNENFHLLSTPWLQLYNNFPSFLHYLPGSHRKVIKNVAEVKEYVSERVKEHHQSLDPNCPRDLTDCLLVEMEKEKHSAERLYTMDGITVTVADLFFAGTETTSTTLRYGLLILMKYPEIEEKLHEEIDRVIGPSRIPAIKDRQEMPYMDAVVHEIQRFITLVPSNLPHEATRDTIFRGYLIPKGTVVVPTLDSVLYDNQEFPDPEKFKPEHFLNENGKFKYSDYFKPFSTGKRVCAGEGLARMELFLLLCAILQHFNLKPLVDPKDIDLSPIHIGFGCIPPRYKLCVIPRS
Sequence of OCT1 (O15245 whole entry): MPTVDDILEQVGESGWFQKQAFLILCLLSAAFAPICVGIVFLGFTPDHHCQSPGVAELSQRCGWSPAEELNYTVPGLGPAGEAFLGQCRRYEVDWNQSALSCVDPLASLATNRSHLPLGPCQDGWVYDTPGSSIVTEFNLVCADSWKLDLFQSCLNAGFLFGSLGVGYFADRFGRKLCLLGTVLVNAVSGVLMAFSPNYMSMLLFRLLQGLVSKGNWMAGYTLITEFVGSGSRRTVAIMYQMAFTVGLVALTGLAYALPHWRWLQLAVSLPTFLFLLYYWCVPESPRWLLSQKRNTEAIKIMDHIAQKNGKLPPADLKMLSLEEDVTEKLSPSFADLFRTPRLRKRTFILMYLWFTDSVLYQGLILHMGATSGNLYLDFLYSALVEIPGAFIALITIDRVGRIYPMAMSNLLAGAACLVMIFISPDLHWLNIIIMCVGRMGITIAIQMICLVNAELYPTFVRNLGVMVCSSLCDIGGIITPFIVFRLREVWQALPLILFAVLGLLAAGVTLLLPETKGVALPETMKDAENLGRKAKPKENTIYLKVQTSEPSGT
Sequence of BCRP (Q9UNQ0 whole entry): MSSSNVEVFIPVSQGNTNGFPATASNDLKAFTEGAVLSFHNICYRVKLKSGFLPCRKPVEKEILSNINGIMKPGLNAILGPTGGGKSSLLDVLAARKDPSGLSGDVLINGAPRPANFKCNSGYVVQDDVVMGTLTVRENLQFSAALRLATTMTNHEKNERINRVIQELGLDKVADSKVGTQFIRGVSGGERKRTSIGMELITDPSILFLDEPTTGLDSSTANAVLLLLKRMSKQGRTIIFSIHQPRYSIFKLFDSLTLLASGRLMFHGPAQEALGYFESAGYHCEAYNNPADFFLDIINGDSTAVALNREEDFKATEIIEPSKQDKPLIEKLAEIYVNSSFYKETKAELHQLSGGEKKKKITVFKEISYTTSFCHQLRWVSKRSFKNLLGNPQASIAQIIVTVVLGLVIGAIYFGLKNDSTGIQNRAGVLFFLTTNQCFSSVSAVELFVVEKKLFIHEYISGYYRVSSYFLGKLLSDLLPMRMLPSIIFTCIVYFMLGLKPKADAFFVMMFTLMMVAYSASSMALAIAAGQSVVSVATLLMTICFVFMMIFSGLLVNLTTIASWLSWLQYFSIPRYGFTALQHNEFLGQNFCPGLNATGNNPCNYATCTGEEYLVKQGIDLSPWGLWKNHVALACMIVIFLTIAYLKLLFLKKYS
Sequence of breast cancer resistance protein (Q9UNQ0 whole entry): as above
Sequence of CYP2D6 (P10635 whole entry): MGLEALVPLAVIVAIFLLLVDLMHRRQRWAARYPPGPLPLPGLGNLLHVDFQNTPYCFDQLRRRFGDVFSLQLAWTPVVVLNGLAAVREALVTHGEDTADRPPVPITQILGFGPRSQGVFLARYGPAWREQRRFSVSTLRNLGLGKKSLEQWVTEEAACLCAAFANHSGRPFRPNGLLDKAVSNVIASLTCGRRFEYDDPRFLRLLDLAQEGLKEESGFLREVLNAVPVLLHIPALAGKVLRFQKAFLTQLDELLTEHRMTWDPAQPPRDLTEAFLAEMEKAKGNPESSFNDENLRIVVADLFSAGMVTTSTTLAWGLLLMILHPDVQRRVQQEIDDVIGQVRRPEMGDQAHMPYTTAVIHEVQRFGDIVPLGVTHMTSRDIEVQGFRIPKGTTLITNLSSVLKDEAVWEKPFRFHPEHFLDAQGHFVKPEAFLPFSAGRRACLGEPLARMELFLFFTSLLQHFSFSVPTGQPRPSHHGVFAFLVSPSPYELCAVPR
Sequence of MATE1 (Q96FL8 whole entry): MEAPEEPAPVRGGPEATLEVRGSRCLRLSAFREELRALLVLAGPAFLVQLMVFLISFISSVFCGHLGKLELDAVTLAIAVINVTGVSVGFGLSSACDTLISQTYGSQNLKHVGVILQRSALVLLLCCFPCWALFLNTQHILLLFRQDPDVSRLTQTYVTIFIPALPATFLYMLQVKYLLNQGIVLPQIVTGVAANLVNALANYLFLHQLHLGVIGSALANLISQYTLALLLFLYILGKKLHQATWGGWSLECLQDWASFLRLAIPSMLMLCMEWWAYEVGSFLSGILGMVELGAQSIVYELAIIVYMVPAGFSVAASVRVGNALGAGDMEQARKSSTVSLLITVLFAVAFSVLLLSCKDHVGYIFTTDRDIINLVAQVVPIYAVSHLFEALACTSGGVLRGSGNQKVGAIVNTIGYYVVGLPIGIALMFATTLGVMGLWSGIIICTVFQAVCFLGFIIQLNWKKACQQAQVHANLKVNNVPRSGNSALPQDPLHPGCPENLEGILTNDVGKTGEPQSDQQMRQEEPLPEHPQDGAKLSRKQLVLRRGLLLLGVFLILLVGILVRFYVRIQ

Q: With `Cc1ncc(OC[C@@]2(c3cccc(F)c3)C[C@H]2C(=O)Nc2ccc(F)cn2)c(C)n1` [Lemborexant, (1R,2S)‐2‐{[(2,4‐dimethylpyrimidin‐5‐yl)oxy]methyl}‐2‐(3‐fluorophenyl)‐N‐(5‐fluoropyridin‐2‐yl)cyclopropanecarboxamide] as the compound, how does the “induction of CYP3A” value (CYP3A [1]) read?
A: have the potential to induce

Q: And the “clinical effect on CYP2B6” value [2]?
A: has the potential to induce CYP2B6

Q: And the “substrate of BCRP” value (BCRP)?
A: neither lemborexant nor M10 was a substrate

Q: And the “inhibition of CYP2D6” value (CYP2D6)?
A: do not inhibit

Q: And the KI (inactivation) (CYP3A [3])?
A: 25.2 µM

Q: What about the inhibition at 30 μmol/L (CYP3A [3]) of the same compound?
A: 61.5%

Q: And the kinact (CYP3A [3])?
A: 0.000838 s⁻¹

Q: What about the “increase in lemborexant AUC0–inf” value [4, 15] of the same compound?
A: 3.7 fold

Q: What about the “increase in lemborexant Cmax” value [4, 15] of the same compound?
A: 1.4 fold

Q: What about the half-life ([4]; human, plasma, 10 mg) of the same compound?
A: 54.4 h

Q: What about the AUC ([4]; human, plasma, 10 mg, AUC0‐inf, Geometric LSM, lemborexant 10 mg alone, n = 15, itraconazole cohort) of the same compound?
A: 433 ng·h/mL

Q: And the AUC ([4]; human, plasma, 10 mg, AUC0‐inf, Mean (SD), lemborexant 10 mg alone, itraconazole cohort)?
A: 464 ng·h/mL

Q: And the AUC ([4]; human, plasma, 10 mg, AUC0‐t, Mean (SD), lemborexant 10 mg alone, itraconazole cohort)?
A: 437 ng·h/mL

Q: What about the AUC ([4]; human, plasma, AUC0‐inf, Geometric LSM, lemborexant 10 mg + itraconazole 200 mg, n = 11) of the same compound?
A: 1600 ng·h/mL

Q: And the AUC ([4]; human, plasma, AUC0‐inf, Mean (SD), lemborexant 10 mg + itraconazole 200 mg)?
A: 1640 ng·h/mL

Q: What about the AUC ([4]; human, plasma, AUC0‐t, Geometric LSM, lemborexant 10 mg + itraconazole 200 mg once daily, n = 14) of the same compound?
A: 1480 ng·h/mL

Q: And the AUC ([4]; human, plasma, AUC0‐t, Mean (SD), lemborexant 10 mg + itraconazole 200 mg)?
A: 1540 ng·h/mL

Q: What about the Cmax ([4]; human, plasma, Cmax, Mean (SD), lemborexant 10 mg + itraconazole 200 mg) of the same compound?
A: 75 ng/mL

Q: And the “AUC0‐inf, Geometric Mean Ratio (90%CI)” value [4, 16]?
A: 3.702 (3.183‐4.306)

Q: And the “AUC0‐t, Geometric Mean Ratio (90%CI)” value [4, 16]?
A: 3.605 (3.122‐4.162)

Q: And the “Cmax, Geometric Mean Ratio (90%CI)” value [4, 16]?
A: 1.360 (1.181‐1.567)

Q: And the “inhibition of CYP2B6” value (CYP2B6)?
A: do not inhibit

Q: And the “inhibition of OATP1B3” value (OATP1B3 [5])?
A: do not inhibit

Q: And the “subjects who experienced sleep paralysis” value ([6]; across the phase 1 studies)?
A: 4 subjects

Q: What about the “time of sleep paralysis after lemborexant dosing” value ([6]; all cases) of the same compound?
A: ≤ 1 h

Q: And the “severity of sleep paralysis” value ([6]; all cases, resolved, no discontinuation)?
A: mild

Q: And the “changes in laboratory values, vital signs, electrocardiograms, or physical examination findings” value ([6]; phase 1 DDI studies)?
A: no clinically important changes

Q: And the tolerability ([6]; phase 1 studies)?
A: generally well tolerated

Q: And the AEs [6, 17]?
A: 4 (26.7) n (%)

Q: What about the “AEs leading to study discontinuation” value [6, 17] of the same compound?
A: 0 n (%)

Q: What about the “AEs, Mild” value [6, 17] of the same compound?
A: 4 (26.7) n (%)

Q: And the “AEs, Moderate” value [6, 17]?
A: 0 n (%)

Q: And the “AEs, Severe” value [6, 17]?
A: 0 n (%)

Q: And the Death [6, 17]?
A: 0 n (%)

Q: What about the SAEs [6, 17] of the same compound?
A: 0 n (%)

Q: What about the “Treatment‐related AEs” value [6, 17] of the same compound?
A: 2 (13.3) n (%)

Q: What about the “inhibition of CYP2C8” value (CYP2C8) of the same compound?
A: do not inhibit

Q: And the “higher exposure with weak CYP3A inhibitors” value ([7]; average, with versus without weak CYP3A inhibitors)?
A: 30%

Q: And the estimated lemborexant exposure ([7]; subjects coadministered weak CYP3A inhibitors, n = 15, studies 303 and 304)?
A: 420 ng·h/mL

Q: What about the estimated lemborexant exposure ([7]; subjects not coadministered weak CYP3A inhibitors, n = 257, studies 303 and 304) of the same compound?
A: 330 ng·h/mL

Q: And the “degree of CYP3A inhibition (exposure ratio)” value ([7]; with versus without weak CYP3A inhibitors)?
A: 1.3 fold

Q: What about the “inhibition of OAT1” value (OAT1) of the same compound?
A: do not inhibit

Q: What about the “inhibition of breast cancer resistance protein” value [8] of the same compound?
A: do not inhibit

Q: And the metabolic pathway (CYP3A [9])?
A: predominantly metabolized by the cytochrome P450 3A (CYP3A) pathway

Q: What about the “substrate of OATP1B1” value (OATP1B1) of the same compound?
A: neither lemborexant nor M10 was a substrate

Q: What about the “decrease in lemborexant AUC0‐inf” value ([10]; coadministration with rifampin) of the same compound?
A: > 90%

Q: What about the “decrease in lemborexant Cmax” value ([10]; coadministration with rifampin) of the same compound?
A: > 90%

Q: And the half-life ([10]; human, plasma, 10 mg)?
A: 45.6 h

Q: What about the AUC ([10]; human, plasma, 10 mg, AUC0‐inf, Geometric LSM, lemborexant 10 mg alone, n = 15, rifampin cohort) of the same compound?
A: 389 ng·h/mL

Q: What about the AUC ([10]; human, plasma, 10 mg, AUC0‐inf, Mean (SD), lemborexant 10 mg alone, rifampin cohort) of the same compound?
A: 428 ng·h/mL

Q: And the AUC ([10]; human, plasma, 10 mg, AUC0‐t, Mean (SD), lemborexant 10 mg alone, rifampin cohort)?
A: 409 ng·h/mL

Q: What about the Cmax ([10]; human, plasma, 10 mg, Geometric LSM, lemborexant 10 mg alone, n = 15, rifampin cohort) of the same compound?
A: 55.5 ng/mL

Q: What about the Cmax ([10]; human, plasma, 10 mg, Mean (SD), lemborexant 10 mg alone, rifampin cohort) of the same compound?
A: 58.9 ng/mL

Q: What about the AUC ([10]; human, plasma, AUC0‐inf, Geometric LSM, lemborexant 10 mg + rifampin 600 mg, n = 9) of the same compound?
A: 13.4 ng·h/mL

Q: And the AUC ([10]; human, plasma, AUC0‐inf, Mean (SD), lemborexant 10 mg + rifampin 600 mg)?
A: 15.8 ng·h/mL

Q: And the AUC ([10]; human, plasma, AUC0‐t, Geometric LSM, lemborexant 10 mg + rifampin 600 mg once daily, n = 15)?
A: 12.3 ng·h/mL

Q: And the AUC ([10]; human, plasma, AUC0‐t, Mean (SD), lemborexant 10 mg + rifampin 600 mg)?
A: 13.5 ng·h/mL

Q: And the Cmax ([10]; human, plasma, Geometric LSM, lemborexant 10 mg + rifampin 600 mg, n = 15)?
A: 4.7 ng/mL

Q: What about the Cmax ([10]; human, plasma, Mean (SD), lemborexant 10 mg + rifampin 600 mg) of the same compound?
A: 5.3 ng/mL

Q: And the “AUC0‐inf, Geometric Mean Ratio (90%CI)” value [10, 18]?
A: 0.034 (0.026‐0.045)

Q: And the “AUC0‐t, Geometric Mean Ratio (90%CI)” value [10, 18]?
A: 0.033 (0.027‐0.040)

Q: What about the “Cmax, Geometric Mean Ratio (90%CI)” value [10, 18] of the same compound?
A: 0.085 (0.067‐0.107)

Q: And the “inhibition of CYP1A2” value (CYP1A2)?
A: do not inhibit

Q: And the tolerability [11]?
A: well tolerated

Q: And the “inhibition of CYP2C19” value (CYP2C19)?
A: do not inhibit

Q: What about the “inhibition of OAT3” value (OAT3) of the same compound?
A: do not inhibit

Q: What about the “inhibition of MATE2‐K” value (MATE2‐K) of the same compound?
A: do not inhibit

Q: And the “inhibition of OCT1” value (OCT1)?
A: do not inhibit

Q: What about the “substrate of P‐gp” value (P‐gp [12]) of the same compound?
A: potential poor substrate

Q: And the “substrate of OATP1B3” value (OATP1B3 [13])?
A: neither lemborexant nor M10 was a substrate

Q: What about the “inhibition of CYP2E1” value (CYP2E1) of the same compound?
A: do not inhibit

Q: What about the “inhibition of CYP2C9” value (CYP2C9) of the same compound?
A: do not inhibit

Q: What about the “inhibition of P‐gp” value (P‐gp [14]) of the same compound?
A: do not inhibit

Q: What about the “inhibition of bile salt export pump” value (bile salt export pump) of the same compound?
A: do not inhibit

Q: What about the “inhibition of OCT2” value (OCT2) of the same compound?
A: do not inhibit

Q: And the “inhibition of MATE1” value (MATE1)?
A: do not inhibit
